According to ChEMBL document CHEMBL4118286, “Design, synthesis and evaluation of novel bivalent β-carboline derivatives as multifunctional agents for the treatment of Alzheimer's disease” (Bioorg Med Chem, 2018):
Active and inactive are the calls of the source. The calls are words filed in the database; no cut-off is given here.

Legend:
[1] = target: Acetylcholinesterase (Electrophorus electricus, UniProt O42275); test: Inhibition of electric eel AChE using acetylthiocholine iodide as substrate preincubated for 2 mins followed by substrate addition and measured after 2 mins by Ellman's method
[2] = target: Cholinesterase (Equus caballus, UniProt P81908); test: Inhibition of equine serum BChE using butyrylthiocholine iodide as substrate preincubated for 2 mins followed by substrate addition and measured after 2 mins by Ellman's method
How it was run: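 Equine serum BuChE (Type VI-S) inhibition measured by the Ellman method. IC50 is the inhibitor concentration giving 50% enzyme inactivation, reported as mean ± SEM of three experiments.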

[3] = Selectivity index, ratio of IC50 for electric eel AChE to IC50 for equine serum BChE
How it was run: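 Electric eel AChE (Type VI-S) and equine serum BuChE (Type VI-S) were each assayed by the Ellman method, with IC50 as mean ± SEM of three experiments. Selectivity index was calculated as IC50(AChE)/IC50(BuChE).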

[4] = target: Amyloid-beta precursor protein (Homo sapiens) (UniProt P05067); test: Inhibition of self-induced human amyloid beta (1 to 42) aggregation at 25 uM after 24 hrs by thioflavin-T based fluorescence assay relative to control
How it was run: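 Thioflavin T fluorescence assay of self-induced Aβ1-42 aggregation, with test compound present at 25 μM and resveratrol as the positive control. Inhibition is given in percent as mean ± SD of at least three independent experiments.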

[5] = tested on: SH-SY5Y; test: Neurotoxicity against human SH-SY5Y cells assessed as decrease in cell viability at 1 to 10 uM after 24 hrs by MTT assay; assay type: toxicity, cell-based
How it was run: (§1)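 Cytotoxicity assay: SH-SY5Y cells were incubated with compound at 1, 2.5, 5 or 10 μM for 24 h. Viability was determined by MTT and expressed as percent of control, mean ± SD of 3 independent experiments.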

[6] = Neurotoxicity against human SH-SY5Y cells assessed as cell viability at 1 uM after 24 hrs by MTT assay relative to control; assay type: toxicity, cell-based; conditions: read-out: Activity; how it was run: as §1
[7] = Neurotoxicity against human SH-SY5Y cells assessed as cell viability at 2.5 uM after 24 hrs by MTT assay relative to control; assay type: toxicity, cell-based; conditions: read-out: Activity; how it was run: as §1
[8] = Neurotoxicity against human SH-SY5Y cells assessed as cell viability at 5 uM after 24 hrs by MTT assay relative to control; assay type: toxicity, cell-based; conditions: read-out: Activity; how it was run: as §1
[9] = Neurotoxicity against human SH-SY5Y cells assessed as cell viability at 10 uM after 24 hrs by MTT assay relative to control; assay type: toxicity, cell-based; conditions: read-out: Activity; how it was run: as §1
[10] = tested on: SH-SY5Y; test: Neuroprotective activity against amyloid beta (1 to 42)-induced neurodegeneration in human SH-SY5Y cells assessed as increase in cell viability at 1 uM after 48 hrs by MTT assay; assay type: functional, cell-based
How it was run: (§2)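 SH-SY5Y neuroblastoma cells were exposed to Aβ1-42 (30 μM) for 48 h, with or without compound at 1 or 5 μM. Viability was measured by MTT assay against Aβ1-42-only and untreated controls. Data are mean ± SEM of three experiments, each run in triplicate.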

[11] = tested on: SH-SY5Y; test: Neuroprotective activity against H2O2-induced oxidative stress in human SH-SY5Y cells assessed as cell viability at 1 uM after 24 hrs by MTT assay (reference value: 57.2%); assay type: functional; conditions: read-out: Activity
How it was run: (§3)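 SH-SY5Y cells were treated with H₂O₂ (300 μM) for 24 h, with compound (1 or 5 μM) co-treated. Viability was read by MTT and compared with H₂O₂-only and untreated controls. Data are mean ± SEM of three experiments, each run in triplicate.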

[12] = tested on: SH-SY5Y; test: Neuroprotective activity against H2O2-induced oxidative stress in human SH-SY5Y cells assessed as cell viability at 5 uM after 24 hrs by MTT assay (reference value: 57.2%); assay type: functional; conditions: read-out: Activity; how it was run: as §3
[13] = tested on: SH-SY5Y; test: Neuroprotective activity against okadaic acid-induced cell death in human SH-SY5Y cells assessed as cell viability at 1 uM after 24 hrs by MTT assay (reference value: 53.1%); assay type: functional; conditions: read-out: Activity
[14] = target: Cholinesterase (Equus caballus) (UniProt P81908); test: Potency index, ratio of donepezil IC50 to compound IC50 for equine serum BChE
[15] = tested on: SH-SY5Y; test: Neuroprotective activity against okadaic acid-induced cell death in human SH-SY5Y cells assessed as increase in cell viability at 1 uM after 24 hrs by MTT assay; assay type: functional, cell-based
[16] = tested on: SH-SY5Y; test: Neuroprotective activity against amyloid beta (1 to 42)-induced neurodegeneration in human SH-SY5Y cells assessed as increase in cell viability at 1 to 5 uM after 48 hrs by MTT assay; assay type: functional, cell-based; how it was run: as §2

Chain of Acetylcholinesterase (O42275 whole entry): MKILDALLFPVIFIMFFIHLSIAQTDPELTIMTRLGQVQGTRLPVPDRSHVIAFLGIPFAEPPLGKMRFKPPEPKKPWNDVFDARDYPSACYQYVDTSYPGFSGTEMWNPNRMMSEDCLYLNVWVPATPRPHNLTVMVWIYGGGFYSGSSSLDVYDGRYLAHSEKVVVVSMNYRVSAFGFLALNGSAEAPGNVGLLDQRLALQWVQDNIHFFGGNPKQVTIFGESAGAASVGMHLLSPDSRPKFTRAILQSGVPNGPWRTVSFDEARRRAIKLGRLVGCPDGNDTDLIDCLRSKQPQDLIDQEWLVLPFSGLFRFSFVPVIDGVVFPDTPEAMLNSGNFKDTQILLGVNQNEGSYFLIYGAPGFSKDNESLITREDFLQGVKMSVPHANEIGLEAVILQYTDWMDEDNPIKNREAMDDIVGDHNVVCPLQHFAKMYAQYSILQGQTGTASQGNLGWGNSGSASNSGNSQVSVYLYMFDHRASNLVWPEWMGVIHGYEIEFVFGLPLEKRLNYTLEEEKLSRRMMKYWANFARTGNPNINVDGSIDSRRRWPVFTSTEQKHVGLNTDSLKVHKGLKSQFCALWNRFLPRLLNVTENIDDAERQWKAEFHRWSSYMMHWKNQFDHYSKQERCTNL
Chain of Amyloid-beta precursor protein (Homo sapiens) (P05067 whole entry): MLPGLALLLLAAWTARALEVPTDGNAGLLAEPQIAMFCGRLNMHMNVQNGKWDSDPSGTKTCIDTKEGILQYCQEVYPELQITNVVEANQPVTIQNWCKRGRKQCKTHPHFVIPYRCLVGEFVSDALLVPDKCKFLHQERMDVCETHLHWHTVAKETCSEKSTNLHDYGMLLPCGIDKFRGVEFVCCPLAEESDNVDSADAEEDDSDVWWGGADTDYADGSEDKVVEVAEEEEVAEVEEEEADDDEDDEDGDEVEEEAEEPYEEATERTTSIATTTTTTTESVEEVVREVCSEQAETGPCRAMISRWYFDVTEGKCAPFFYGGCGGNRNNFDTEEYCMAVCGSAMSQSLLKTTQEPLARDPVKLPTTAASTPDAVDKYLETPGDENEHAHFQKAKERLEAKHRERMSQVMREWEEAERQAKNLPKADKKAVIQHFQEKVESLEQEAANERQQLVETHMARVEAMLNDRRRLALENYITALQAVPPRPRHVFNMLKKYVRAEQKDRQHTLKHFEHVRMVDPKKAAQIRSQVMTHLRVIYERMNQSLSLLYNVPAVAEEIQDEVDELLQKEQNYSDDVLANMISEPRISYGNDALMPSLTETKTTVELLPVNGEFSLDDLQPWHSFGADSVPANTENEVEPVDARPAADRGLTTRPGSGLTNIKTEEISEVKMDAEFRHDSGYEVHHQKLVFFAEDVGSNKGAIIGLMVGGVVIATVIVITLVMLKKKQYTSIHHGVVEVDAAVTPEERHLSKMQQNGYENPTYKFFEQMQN
Chain of Cholinesterase (P81908 whole entry): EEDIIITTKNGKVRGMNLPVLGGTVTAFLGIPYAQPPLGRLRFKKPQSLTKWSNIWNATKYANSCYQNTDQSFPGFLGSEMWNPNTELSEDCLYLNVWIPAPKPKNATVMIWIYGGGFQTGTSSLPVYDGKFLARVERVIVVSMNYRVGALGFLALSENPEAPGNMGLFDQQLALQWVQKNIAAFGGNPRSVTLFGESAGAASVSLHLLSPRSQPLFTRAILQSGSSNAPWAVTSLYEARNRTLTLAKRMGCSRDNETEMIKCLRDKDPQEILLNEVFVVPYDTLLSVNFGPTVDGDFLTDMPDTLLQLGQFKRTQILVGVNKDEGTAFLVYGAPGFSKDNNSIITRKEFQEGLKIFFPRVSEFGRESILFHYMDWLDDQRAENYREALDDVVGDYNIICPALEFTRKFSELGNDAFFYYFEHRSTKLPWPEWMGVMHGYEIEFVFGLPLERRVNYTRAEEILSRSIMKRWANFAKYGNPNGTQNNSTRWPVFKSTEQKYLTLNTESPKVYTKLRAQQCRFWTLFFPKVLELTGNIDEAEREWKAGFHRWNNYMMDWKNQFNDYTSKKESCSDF
Chain of Cholinesterase (Equus caballus) (P81908 whole entry): as above

| Structure (SMILES) | IC50 ([1]; read-out: IC50) [µM] | IC50 ([2]; read-out: IC50) [µM] | Ratio IC50 [3] | inhibition [4] | IC50 [1] | IC50 [2] | further results |
| --- | --- | --- | --- | --- | --- | --- | --- |
| COC(=O)C1Cc2c([nH]c3ccccc23)C(c2ccccc2)N1C(=O)CCN1CCN(CCC(=O)N2C(C(=O)OC)Cc3c([nH]c4ccccc34)C2c2ccccc2)CC1 (stereo not drawn) | 488 | 5.7 | 85.6 | 41.9% | – | – | – |
| COC(=O)C1Cc2c([nH]c3ccccc23)C(C)N1C(=O)CN(C)CCN(C)CC(=O)N1C(C(=O)OC)Cc2c([nH]c3ccccc23)C1C (stereo not drawn) | 39.8 | 9 | 4.3 | 72.3% | – | – | Activity [5]: Toxic |
| COC(=O)C1Cc2c([nH]c3ccccc23)C(c2ccccc2)N1C(=O)CN(C)CCN(C)CC(=O)N1C(C(=O)OC)Cc2c([nH]c3ccccc23)C1c1ccccc1 (stereo not drawn) | 64 | 14.6 | 4.4 | 65.1% | – | – | – |
| COC(=O)C1Cc2c([nH]c3ccccc23)C(C)N1C(=O)CCCN1CCN(CCCC(=O)N2C(C(=O)OC)Cc3c([nH]c4ccccc34)C2C)CC1 (stereo not drawn) | 44.2 | 2.8 | 15.8 | 85.7% | – | – | viability at 24 h, 1 µM [6]: 98.6%; viability at 24 h, 2.5 µM [7]: 99.1%; viability at 24 h, 5 µM [8]: 101%; viability at 24 h, 10 µM [9]: 90.8%; Activity [10]: Active; viability at 1 µM [11]: 90.4%; viability at 5 µM [12]: 85.5%; viability at 1 µM [13]: 101% |
| COC(=O)c1cc2c3ccccc3n(CCCN3CCN(CCCn4c5ccccc5c5cc(C(=O)OC)nc(C)c54)CC3)c2c(C)n1 | 11.2 | 0.7 | 16 | inactive | – | – | Activity [5]: Toxic; Ratio IC50 [14]: 4 |
| COC(=O)c1cc2c3ccccc3n(CCCN3CCN(CCCn4c5ccccc5c5cc(C(=O)OC)nc(-c6ccccc6)c54)CC3)c2c(-c2ccccc2)n1 | – | – | inactive | – | Not Active | Not Active | – |
| COC(=O)C1Cc2c([nH]c3ccccc23)C(C)N1C(=O)CCN(C)CCN(C)CCC(=O)N1C(C(=O)OC)Cc2c([nH]c3ccccc23)C1C (stereo not drawn) | 18 | 1.7 | 10.6 | 82.7% | – | – | viability at 24 h, 1 µM [6]: 106%; viability at 24 h, 2.5 µM [7]: 92.8%; viability at 24 h, 5 µM [8]: 92.4%; Activity [10]: Active; viability at 1 µM [11]: 100%; viability at 5 µM [12]: 42.1%; Activity [15]: Active |
| COC(=O)c1cc2c3ccccc3n(CCCCN3CCN(CCCCn4c5ccccc5c5cc(C(=O)OC)nc(-c6ccccc6)c54)CC3)c2c(-c2ccccc2)n1 | – | – | inactive | – | Not Active | Not Active | – |
| COC(=O)c1cc2c3ccccc3n(CCCN(C)CCN(C)CCCn3c4ccccc4c4cc(C(=O)OC)nc(C)c43)c2c(C)n1 | 99.1 | 15.4 | 6.4 | inactive | – | – | – |
| COC(=O)C1Cc2c([nH]c3ccccc23)C(C)N1 (stereo not drawn) | – | – | inactive | – | Not Active | Not Active | – |
| COC(=O)C1Cc2c([nH]c3ccccc23)C(C)N1C(=O)CN1CCN(CC(=O)N2C(C(=O)OC)Cc3c([nH]c4ccccc34)C2C)CC1 (stereo not drawn) | – | 20.9 | inactive | 50.8% | Not Active | – | – |
| COC(=O)C1Cc2c([nH]c3ccccc23)CN1 (stereo not drawn) | – | – | inactive | – | Not Active | Not Active | – |
| COC(=O)c1cc2c3ccccc3n(CCCN(C)CCN(C)CCCn3c4ccccc4c4cc(C(=O)OC)nc(-c5ccccc5)c43)c2c(-c2ccccc2)n1 | 147 | 0.8 | 184 | 25.4% | – | – | viability at 24 h, 1 µM [6]: 98.2%; viability at 24 h, 2.5 µM [7]: 93.2%; viability at 24 h, 5 µM [8]: 93.7%; Activity [16]: inactive |
| COC(=O)C1Cc2c([nH]c3ccccc23)CN1C(=O)CN1CCN(CC(=O)N2Cc3[nH]c4ccccc4c3CC2C(=O)OC)CC1 (stereo not drawn) | – | – | inactive | – | Not Active | Not Active | – |
| COC(=O)c1cc2c3ccccc3n(CCCCN(C)CCN(C)CCCCn3c4ccccc4c4cc(C(=O)OC)nc(-c5ccccc5)c43)c2c(-c2ccccc2)n1 | 15.7 | 1.8 | 8.7 | 71.5% | – | – | Activity [5]: Toxic |
| COC(=O)c1cc2c([nH]c3ccccc32)c(C)n1 | – | – | inactive | – | Not Active | Not Active | – |
| COC(=O)c1cc2c([nH]c3ccccc32)c(-c2ccccc2)n1 | – | – | inactive | – | Not Active | Not Active | – |
| COC(=O)C1Cc2c([nH]c3ccccc23)C(c2ccccc2)N1 (stereo not drawn) | – | – | inactive | – | Not Active | Not Active | – |
| COC(=O)c1cc2c3ccccc3n(CCCCN3CCN(CCCCn4c5ccccc5c5cc(C(=O)OC)nc(C)c54)CC3)c2c(C)n1 | 11.6 | 9.7 | 1.2 | inactive | – | – | – |
| COC(=O)C1Cc2c([nH]c3ccccc23)CN1C(=O)CCN(C)CCN(C)CCC(=O)N1Cc2[nH]c3ccccc3c2CC1C(=O)OC (stereo not drawn) | 25.4 | 27 | 0.9 | 59.2% | – | – | – |
| COC(=O)C1Cc2c([nH]c3ccccc23)C(c2ccccc2)N1C(=O)CCCN1CCN(CCCC(=O)N2C(C(=O)OC)Cc3c([nH]c4ccccc34)C2c2ccccc2)CC1 (stereo not drawn) | – | – | inactive | – | Not Active | Not Active | – |
| COC(=O)c1cc2c3ccccc3n(CCCCN(C)CCN(C)CCCCn3c4ccccc4c4cc(C(=O)OC)nc(C)c43)c2c(C)n1 | 9.6 | 1.5 | 6.4 | 65.5% | – | – | Activity [5]: Toxic |
